Measured values taken from ChEMBL document CHEMBL1629676, “Inhibitory and bactericidal activities of daptomycin, vancomycin, and teicoplanin against methicillin-resistant Staphylococcus aureus isolates collected from 1985 to 2007” (2009).
Converted amounts (≈) assume the structure as drawn.

Legend:
Staphylococcus aureus [1] = assay: Antimicrobial activity against methicillin-resistant Staphylococcus aureus assessed as >=3log10 CFU/ml reduction in bacterial growth after 24 to 48 hrs by CLSI method; assay type: functional
Summary of the method: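 MBC per CLSI: entire 0.1 ml from the MIC well and from wells 4 dilutions above the MIC spread on blood agar, dried 20 min, then spread evenly; incubated 35 to 37°C for 24 to 48 h. MBC taken as the lowest dilution giving ≥99.9% (≥3-log10 CFU/ml) reduction versus the growth control count.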

Staphylococcus aureus [2] = assay: Antimicrobial activity against methicillin-resistant Staphylococcus aureus by broth dilution assay; assay type: functional

Row | SMILES | MBC50 (Staphylococcus aureus [1]) [µg/mL] | MBC90 (Staphylococcus aureus [1]) [µg/mL] | MIC50 (Staphylococcus aureus [2]) [µg/mL] | MIC90 (Staphylococcus aureus [2]) [µg/mL]
1 | CN[C@H](CC(C)C)C(=O)N[C@H]1C(=O)N[C@@H](CC(N)=O)C(=O)N[C@H]2C(=O)N[C@H]3C(=O)N[C@H](C(=O)N[C@H](C(=O)O)c4cc(O)cc(O)c4-c4cc3ccc4O)[C@H](O)c3ccc(c(Cl)c3)Oc3cc2cc(c3O[C@@H]2O[C@H](CO)[C@@H](O)[C@H](O)[C@H]2O[C@H]2C[C@](C)(N)[C@H](O)[C@H](C)O2)Oc2ccc(cc2Cl)[C@H]1O [VANCOMYCIN] | 1 (≈ 0.69 µM) | 1 (≈ 0.69 µM) | 1 (≈ 0.69 µM) | 1 (≈ 0.69 µM)
2 | CCCCCCCCCC(=O)N[C@@H](Cc1c[nH]c2ccccc12)C(=O)N[C@H](CC(N)=O)C(=O)N[C@@H](CC(=O)O)C(=O)N[C@@H]1C(=O)NCC(=O)N[C@@H](CCCN)C(=O)N[C@@H](CC(=O)O)C(=O)N[C@H](C)C(=O)N[C@@H](CC(=O)O)C(=O)NCC(=O)N[C@H](CO)C(=O)N[C@@H]([C@H](C)CC(=O)O)C(=O)N[C@@H](CC(=O)c2ccccc2N)C(=O)O[C@@H]1C | 0.5 (≈ 0.309 µM) | 1 (≈ 0.617 µM) | 0.5 (≈ 0.309 µM) | 0.5 (≈ 0.309 µM)
3 | CC(=O)N[C@@H]1[C@H](Oc2c3cc4cc2Oc2ccc(cc2Cl)[C@@H](O[C@@H]2O[C@@H](CO)[C@@H](O)[C@H](O)[C@@H]2NC(C)=O)[C@@H]2NC(=O)[C@H](NC(=O)[C@@H]4NC(=O)[C@H]4NC(=O)[C@@H](Cc5ccc(c(Cl)c5)O3)NC(=O)[C@H](N)c3ccc(O)c(c3)Oc3cc(O)cc4c3)c3ccc(O)c(c3)-c3c(O[C@H]4O[C@H](CO)[C@@H](O)[C@@H](O)[C@@H]4O)cc(O)cc3[C@@H](C(=O)O)NC2=O)O[C@@H](CO)[C@@H](O)[C@@H]1O | 2 (≈ 1.13 µM) | 32 (≈ 18.1 µM) | 1 (≈ 0.566 µM) | 1 (≈ 0.566 µM)
